Measurements from publication PMC10373466 (ACS Omega, 2023).
Several values for one entry are separate records, joined by “and”; a condition that tells them apart may be missing. Equal entries are not always repeated.

Assays:
hAChE = hAChE (Homo sapiens, UniProt P22303); assay: In vitro AChE inhibition assay; format: biochemical; conditions: for IC50: in vitro AChE inhibition IC50 ± SD, Ellman method, n = 3
hBuChE = hBuChE (Homo sapiens, UniProt P06276); assay: In vitro BuChE inhibition assay; format: biochemical; conditions: for IC50: BuChE IC50 ± SD, modified Ellman method
BACE-1 = BACE-1 (Homo sapiens, UniProt P56817); assay: β-Secretase inhibition assay; format: biochemical; conditions: BACE-1 IC50 ± SD
hMAO-B = biological target: T1, hMAO-B (Homo sapiens, UniProt P27338); assay: biochemical; format: biochemical
T1 sequence (P27338 1-520): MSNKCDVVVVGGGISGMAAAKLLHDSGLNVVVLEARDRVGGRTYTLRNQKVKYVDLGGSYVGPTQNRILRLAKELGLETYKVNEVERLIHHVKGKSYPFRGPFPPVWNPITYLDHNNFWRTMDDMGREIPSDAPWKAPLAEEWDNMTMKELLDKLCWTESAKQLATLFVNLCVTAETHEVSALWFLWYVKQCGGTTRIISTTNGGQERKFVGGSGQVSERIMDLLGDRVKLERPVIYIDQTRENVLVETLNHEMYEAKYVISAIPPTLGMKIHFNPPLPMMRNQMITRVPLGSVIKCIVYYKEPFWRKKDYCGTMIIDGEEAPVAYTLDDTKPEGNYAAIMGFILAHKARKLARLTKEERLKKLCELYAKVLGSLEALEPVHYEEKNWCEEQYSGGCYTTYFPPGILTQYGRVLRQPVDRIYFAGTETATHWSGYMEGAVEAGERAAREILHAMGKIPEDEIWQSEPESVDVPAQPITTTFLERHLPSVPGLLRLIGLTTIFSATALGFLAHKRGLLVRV

Aβ1–42 = Aβ1–42 (Homo sapiens, UniProt P05067); assay: Self-induced Aβ1–42 aggregation inhibition; format: biochemical; conditions: for IC50: Aβ1–42 aggregation inhibition IC50, self-induced aggregation; for inhibition at 10 µM: read-out: Aβ1–42 (% inhibition at 10 μM)
[1] = Total antioxidant capacity; conditions: Trolox TAC value = 1.00
[2] = In vitro neurotoxicity MTT assay; format: cell-based; conditions: human, SH-SY5Y neuroblastoma cells
[3] = Metal chelation assay, UV–vis spectroscopy; format: physicochemical; conditions: compound 30 μM, FeSO4 30 μM, ethanol
Outline: (§1)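 Test compound and metal salt (CuSO4, ZnSO4 or FeSO4) mixed in ethanol, both at 30 μM final, and incubated 30 min at room temperature. UV-vis spectra were recorded from 200 to 600 nm for the compound alone, the metal alone and the mixture. Spectra of metal alone and compound alone were subtracted from the mixture spectrum to give the difference spectrum attributed to complex formation.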

[4] = Metal chelation assay, UV–vis spectroscopy; format: physicochemical; conditions: compound 30 μM, CuSO4 30 μM, ethanol
Outline: as §1

[5] = Metal chelation assay, UV–vis spectroscopy; format: physicochemical; conditions: compound 30 μM, ZnSO4 30 μM, ethanol
Outline: as §1

[6] = In vitro hepatotoxicity MTT assay; conditions: human
HepG2 cell line = assay: In vitro hepatotoxicity MTT assay; conditions: ratio of hepatotoxicity IC50 to AChE IC50

Sequence of BACE-1 (P56817 46-501): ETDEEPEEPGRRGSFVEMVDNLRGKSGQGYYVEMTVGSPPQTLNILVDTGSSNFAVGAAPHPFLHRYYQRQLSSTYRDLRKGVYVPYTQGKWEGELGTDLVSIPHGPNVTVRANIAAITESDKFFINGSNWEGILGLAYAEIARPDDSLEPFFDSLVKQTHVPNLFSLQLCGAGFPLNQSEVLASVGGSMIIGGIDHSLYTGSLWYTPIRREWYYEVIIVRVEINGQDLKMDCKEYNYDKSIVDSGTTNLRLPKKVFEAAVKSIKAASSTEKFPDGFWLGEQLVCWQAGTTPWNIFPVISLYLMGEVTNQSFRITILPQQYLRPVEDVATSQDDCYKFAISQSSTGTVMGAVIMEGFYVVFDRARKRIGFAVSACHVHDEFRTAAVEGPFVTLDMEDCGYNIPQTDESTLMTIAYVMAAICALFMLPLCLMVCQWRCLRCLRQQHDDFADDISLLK
Sequence of Aβ1–42 (P05067 672-713): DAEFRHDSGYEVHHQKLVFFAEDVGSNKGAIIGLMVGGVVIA
Sequence of hAChE (P22303 32-614): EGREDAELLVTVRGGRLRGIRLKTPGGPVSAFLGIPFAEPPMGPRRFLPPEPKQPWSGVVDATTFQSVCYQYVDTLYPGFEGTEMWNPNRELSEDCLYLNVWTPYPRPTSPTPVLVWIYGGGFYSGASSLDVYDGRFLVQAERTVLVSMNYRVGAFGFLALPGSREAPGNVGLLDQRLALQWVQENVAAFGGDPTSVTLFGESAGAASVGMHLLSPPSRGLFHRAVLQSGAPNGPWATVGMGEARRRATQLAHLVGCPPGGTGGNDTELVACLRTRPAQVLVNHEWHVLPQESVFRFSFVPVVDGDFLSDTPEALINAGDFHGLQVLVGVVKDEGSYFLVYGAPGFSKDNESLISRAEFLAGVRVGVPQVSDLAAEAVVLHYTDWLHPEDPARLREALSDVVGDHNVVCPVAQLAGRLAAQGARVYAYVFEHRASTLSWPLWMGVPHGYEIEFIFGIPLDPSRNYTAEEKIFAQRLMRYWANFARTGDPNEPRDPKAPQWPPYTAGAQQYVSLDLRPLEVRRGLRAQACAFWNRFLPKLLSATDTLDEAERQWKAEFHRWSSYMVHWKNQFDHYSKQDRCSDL
Sequence of hBuChE (P06276 29-602): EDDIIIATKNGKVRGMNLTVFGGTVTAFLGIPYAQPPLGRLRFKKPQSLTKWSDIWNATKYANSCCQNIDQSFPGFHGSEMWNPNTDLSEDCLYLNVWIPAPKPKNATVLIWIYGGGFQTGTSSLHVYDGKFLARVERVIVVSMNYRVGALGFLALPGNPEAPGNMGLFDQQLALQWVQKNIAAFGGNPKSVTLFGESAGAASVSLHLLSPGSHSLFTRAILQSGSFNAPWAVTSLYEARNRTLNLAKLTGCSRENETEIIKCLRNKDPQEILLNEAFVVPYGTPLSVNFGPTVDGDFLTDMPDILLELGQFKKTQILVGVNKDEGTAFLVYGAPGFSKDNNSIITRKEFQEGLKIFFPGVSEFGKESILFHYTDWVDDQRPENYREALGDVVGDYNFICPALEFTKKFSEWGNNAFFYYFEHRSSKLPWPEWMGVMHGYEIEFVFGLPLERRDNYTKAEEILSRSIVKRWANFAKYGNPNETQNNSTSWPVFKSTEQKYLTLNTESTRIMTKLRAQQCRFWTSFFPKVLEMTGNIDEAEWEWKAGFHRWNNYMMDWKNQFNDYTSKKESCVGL

SMILES	AChE SI (selectivity index) = IC50 of BuChE/IC50 of AChE (hAChE)	IC50 (hAChE) [nM]	BuChE SI (selectivity index) = IC50 of AChE/IC50 of BuChE (hBuChE)	IC50 (hBuChE)	IC50 (BACE-1) [nM]	IC50 (hMAO-B) [µM]	IC50 (Aβ1–42) [µM]	inhibition at 10 µM (Aβ1–42) [%]	total antioxidant capacity (Trolox equivalent) [1]	IC50 [2] [µM]	UV–vis spectral change on addition of FeSO4 (metal chelation) [3]	UV–vis spectral change on addition of CuSO4 (metal chelation) [4]	UV–vis spectral change on addition of ZnSO4 (metal chelation) [5]	IC50 at 24 h [6] [µM]	safety index ratio (SI) (HepG2 cell line)	fold more active than rivastigmine (BuChE inhibition) (hBuChE) [fold]	times better than iproniazid (MAO-B inhibition) (hMAO-B) [times]
Nc1c2c(nc3c1C(c1cccc([N+](=O)[O-])c1)c1ccc(OS(=O)(=O)c4ccc(F)cc4)cc1O3)CCCC2 (stereo not drawn) [4c, 11-Amino-12-(3-nitrophenyl)-7,9,10,12-tetrahydro-8H-chromeno[2,3-b]quinolin-3-yl-4-fluorobenzenesulfonate]	1.11	620 ± 30	0.90	690 ± 41 nM	2680 ± 123	8.04 ± 0.27	4.28 ± 0.17	47	0.80 ± 0.032 μmol of Trolox equivalent/μmol tested compound	27.9 ± 1.24	extraordinary hyperchromic shifts	extraordinary hyperchromic shifts	extraordinary hyperchromic shifts	78.3 ± 3.6	125.26		
Nc1c2c(nc3c1C(c1cccc([N+](=O)[O-])c1)c1ccc(OCC(=O)c4ccc(Cl)cc4)cc1O3)CCCC2 (stereo not drawn) [5c, 2-[11-Amino-12-(3-nitrophenyl)-7,9,10,12-tetrahydro-8H-chromeno[2,3-b]quinolin-3-yl]oxy-1-(4-chlorophenyl)ethan-1-one]	0.19	440 ± 20	5.37	82 nM and 80 nM	380 ± 17	5.15 ± 0.17	2.85 ± 0.11	59	0.88 ± 0.034 μmol of Trolox equivalent/μmol tested compound	36.3 ± 1.43	noteworthy hyperchromic effect	noteworthy hyperchromic effect	slight hyperchromic effect	188 ± 6.9	427.73	10	
Cc1ccc(S(=O)(=O)Oc2ccc3c(c2)Oc2nc4c(c(N)c2C3c2ccc(Cl)c(Cl)c2)CCCC4)cc1 (stereo not drawn) [4n, 11-Amino-12-(3,4-dichlorophenyl)-7,9,10,12-tetrahydro-8H-chromeno[2,3-b]quinolin-3-yl-4-methylbenzenesulfonate]	0.38	470 ± 20	2.59	180 ± 11 nM	250 ± 11	3.73 ± 0.13	17.4 ± 0.68	40	0.66 ± 0.026 μmol of Trolox equivalent/μmol tested compound	91.7 ± 4.06	remarkable hyperchromic effect	remarkable hyperchromic effect	remarkable hyperchromic effect	67.4 ± 3.3	141.53	~4	~2
